Assay [1] addresses T1, Growth hormone secretagogue receptor type 1 (Homo sapiens, UniProt Q92847). The assay is described as follows: Displacement of [35S]MK677 from human ghrelin receptor expressed in african green monkey COS7 cells. The class given is cell-based, COS-7. For orientation: Loss of bound radioactivity is the signal in a displacement assay; it reports binding, not function.
Target sequence in this assay (Q92847 whole entry): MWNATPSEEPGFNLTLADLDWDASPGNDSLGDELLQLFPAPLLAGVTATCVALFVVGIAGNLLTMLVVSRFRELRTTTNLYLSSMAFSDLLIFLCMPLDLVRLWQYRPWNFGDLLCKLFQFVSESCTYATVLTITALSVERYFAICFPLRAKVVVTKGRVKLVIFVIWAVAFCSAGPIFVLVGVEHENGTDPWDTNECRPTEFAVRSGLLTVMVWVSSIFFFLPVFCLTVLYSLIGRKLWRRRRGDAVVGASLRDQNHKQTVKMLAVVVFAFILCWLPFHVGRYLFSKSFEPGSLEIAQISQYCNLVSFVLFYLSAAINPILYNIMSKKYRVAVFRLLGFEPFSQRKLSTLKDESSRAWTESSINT
In assay [2] the target is T1, Growth hormone secretagogue receptor type 1. The assay is described as follows: Inverse agonist activity at human ghrelin receptor expressed in african green monkey COS7 cells assessed as constitutively stimulated inositol phosphate accumulation. The class given is functional, cell-based, COS-7.
Target sequence in this assay (Q92847 whole entry): as above
Assay [3] deals with Growth hormone secretagogue receptor type 1 (Homo sapiens, UniProt Q92847, F312A). The assay is described as follows: Agonist activity at human ghrelin receptor Phe7:09Ala(Phe312) mutant expressed in african green monkey COS7 cells assessed as stimulation of constitutively stimulated inositol phosphate accumulation. The class given is functional, cell-based, COS-7. The gist of the method:
(§1)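 COS-7 cells transiently transfected (calcium phosphate with chloroquine, cDNA amount giving maximal basal signaling, 20 μg/75 cm2). After 1 day, labeled 24 h with 5 μCi myo-[3H]inositol. Washed in HEPES buffer pH 7.4, preincubated 30 min at 37 °C with 10 mM LiCl, then exposed to peptide concentrations for 45 min at 37 °C. Formic acid extraction, anion-exchange purification. Duplicate determinations. EC50 by nonlinear regression.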

Assay [4] addresses Growth hormone secretagogue receptor type 1 (Homo sapiens, UniProt Q92847, V216A). In words: Agonist activity at human ghrelin receptor Val5:08Ala(Val216) mutant expressed in african green monkey COS7 cells assessed as stimulation of constitutively stimulated inositol phosphate accumulation. The class given is functional, cell-based, COS-7. The gist of the method:
as §1

In assay [5] the target is Growth hormone secretagogue receptor type 1 (Homo sapiens, UniProt Q92847, I178A). The assay is described as follows: Agonist activity at human ghrelin receptor Ile4:20Ala(Ile178) mutant expressed in african green monkey COS7 cells assessed as stimulation of constitutively stimulated inositol phosphate accumulation. The class given is functional, cell-based, COS-7. The gist of the method: as §1
Chain of Growth hormone secretagogue receptor type 1 (Homo sapiens, UniProt Q92847, I178A) (Q92847 whole entry I178A): as the sequence (Q92847 whole entry) above, with I178A counted along it

In assay [6] the target is Growth hormone secretagogue receptor type 1 (Homo sapiens, UniProt Q92847, N305A). The assay is described as follows: Agonist activity at human ghrelin receptor Asn7:02Ala(Asn305) mutant expressed in african green monkey COS7 cells assessed as stimulation of constitutively stimulated inositol phosphate accumulation. It counts as functional, cell-based, COS-7. In outline:
as §1

For assay [7], the target named is T1, Growth hormone secretagogue receptor type 1. The assay is described as follows: Agonist activity at human ghrelin receptor Phe7:06Leu(Phe306) mutant expressed in african green monkey COS7 cells assessed as stimulation of constitutively stimulated inositol phosphate accumulation. It counts as functional, cell-based. The following applies: cos-7. The gist of the method:
as §1
Target sequence in this assay (Q92847 whole entry, looked up): as the sequence (Q92847 whole entry) above

The target of assay [8] is Growth hormone secretagogue receptor type 1 (Homo sapiens, UniProt Q92847, D99K). In words: Agonist activity at human ghrelin receptor Asp2:20Lys(Asp99) mutant expressed in african green monkey COS7 cells assessed as stimulation of constitutively stimulated inositol phosphate accumulation. The class given is functional, cell-based, COS-7. In outline:
as §1

Assay [9] addresses Growth hormone secretagogue receptor type 1 (Homo sapiens, UniProt Q92847, R283Q). The assay is described as follows: Agonist activity at human ghrelin receptor Arg6:20Gln(Arg283) mutant expressed in african green monkey COS7 cells assessed as stimulation of constitutively stimulated inositol phosphate accumulation. It counts as functional, cell-based, COS-7. In outline: as §1

Assay [10] addresses T1, Growth hormone secretagogue receptor type 1. In words: Agonist activity at human wild type ghrelin receptor expressed in african green monkey COS7 cells assessed as stimulation of constitutively stimulated inositol phosphate accumulation. The class given is functional, cell-based, COS-7. In outline: as §1
Target sequence in this assay (Q92847 whole entry): as above
The target is the same in assay [11]. In words: Agonist activity at human ghrelin receptor Asp2:20Asn(Asp99) mutant expressed in african green monkey COS7 cells assessed as stimulation of constitutively stimulated inositol phosphate accumulation. It counts as functional, cell-based. The note with it: cos-7. In outline: as §1
Target sequence in this assay (Q92847 whole entry, looked up): as the sequence (Q92847 whole entry) above
Assay [12] has as its target Growth hormone secretagogue receptor type 1 (Homo sapiens, UniProt Q92847, F220A). In words: Agonist activity at human ghrelin receptor Phe5:12Ala(Phe220) mutant expressed in african green monkey COS7 cells assessed as stimulation of constitutively stimulated inositol phosphate accumulation. The class given is functional, cell-based, COS-7. The gist of the method: as §1

Assay [13] deals with Growth hormone secretagogue receptor type 1 (Homo sapiens, UniProt Q92847, S123A). In words: Inverse agonist activity at human ghrelin receptor Ser3:08Ala(Ser123) mutant expressed in african green monkey COS7 cells assessed as inhibition of constitutively stimulated inositol phosphate accumulation.
Chain of Growth hormone secretagogue receptor type 1 (Homo sapiens, UniProt Q92847, S123A) (Q92847 whole entry S123A): as the sequence (Q92847 whole entry) above, with S123A counted along it
The target of assay [14] is Growth hormone secretagogue receptor type 1 (Homo sapiens, UniProt Q92847, F119S). In words: Agonist activity at human ghrelin receptor Phe3:04Ser(phe119) mutant expressed in african green monkey COS7 cells assessed as stimulation of constitutively stimulated inositol phosphate accumulation. It counts as functional, cell-based, COS-7. In outline: as §1
Chain of Growth hormone secretagogue receptor type 1 (Homo sapiens, UniProt Q92847, F119S) (Q92847 whole entry F119S): as the sequence (Q92847 whole entry) above, with F119S counted along it
Assay [15] addresses Growth hormone secretagogue receptor type 1 (Homo sapiens, UniProt Q92847, S217A). The assay is described as follows: Agonist activity at human ghrelin receptor Ser5:09Ala(Ser217) mutant expressed in african green monkey COS7 cells assessed as stimulation of constitutively stimulated inositol phosphate accumulation. The class given is functional, cell-based, COS-7. In outline:
as §1

Assay [16] has as its target Growth hormone secretagogue receptor type 1 (Homo sapiens, UniProt Q92847, S174A). In words: Agonist activity at human ghrelin receptor Ser4:16Ala(Ser174) mutant expressed in african green monkey COS7 cells assessed as stimulation of constitutively stimulated inositol phosphate accumulation. It counts as functional, cell-based, COS-7. In outline:
as §1

In assay [17] the target is Growth hormone secretagogue receptor type 1 (Homo sapiens, UniProt Q92847, F279A). In words: Agonist activity at human ghrelin receptor Phe6:16Ala(Phe279) mutant expressed in african green monkey COS7 cells assessed as stimulation of constitutively stimulated inositol phosphate accumulation. The class given is functional, cell-based, COS-7. In outline:
as §1

The target in assay [18] is Growth hormone secretagogue receptor type 1 (Homo sapiens, UniProt Q92847, Q120A). The assay is described as follows: Agonist activity at human ghrelin receptor Gln3:05Ala(Gln120) mutant expressed in african green monkey COS7 cells assessed as stimulation of constitutively stimulated inositol phosphate accumulation. The class given is functional, cell-based, COS-7. In outline: as §1
Chain of Growth hormone secretagogue receptor type 1 (Homo sapiens, UniProt Q92847, Q120A) (Q92847 whole entry Q120A): as the sequence (Q92847 whole entry) above, with Q120A counted along it

For assay [19], the target named is Growth hormone secretagogue receptor type 1 (Homo sapiens, UniProt Q92847, M213A). In words: Agonist activity at human ghrelin receptor Met5:05Ala(Met213) mutant expressed in african green monkey COS7 cells assessed as stimulation of constitutively stimulated inositol phosphate accumulation. It counts as functional, cell-based, COS-7. In outline: as §1
Chain of Growth hormone secretagogue receptor type 1 (Homo sapiens, UniProt Q92847, M213A) (Q92847 whole entry M213A): as the sequence (Q92847 whole entry) above, with M213A counted along it
In assay [20] the target is Growth hormone secretagogue receptor type 1 (Homo sapiens, UniProt Q92847, E124Q). In words: Agonist activity at human ghrelin receptor Glu3:09Gln(Glu124) mutant expressed in african green monkey COS7 cells assessed as stimulation of constitutively stimulated inositol phosphate accumulation. The class given is functional, cell-based, COS-7. In outline: as §1
Chain of Growth hormone secretagogue receptor type 1 (Homo sapiens, UniProt Q92847, E124Q) (Q92847 whole entry E124Q): as the sequence (Q92847 whole entry) above, with E124Q counted along it

Each structure is given as a SMILES string. Bounds are passed on as bounds.

Chain of Growth hormone secretagogue receptor type 1 (Homo sapiens, UniProt Q92847, F312A) (Q92847 whole entry F312A): as the sequence (Q92847 whole entry) above, with F312A counted along it
Chain of Growth hormone secretagogue receptor type 1 (Homo sapiens, UniProt Q92847, S174A) (Q92847 whole entry S174A): as the sequence (Q92847 whole entry) above, with S174A counted along it
Chain of Growth hormone secretagogue receptor type 1 (Homo sapiens, UniProt Q92847, D99K) (Q92847 whole entry D99K): as the sequence (Q92847 whole entry) above, with D99K counted along it
Chain of Growth hormone secretagogue receptor type 1 (Homo sapiens, UniProt Q92847, S217A) (Q92847 whole entry S217A): as the sequence (Q92847 whole entry) above, with S217A counted along it
Chain of Growth hormone secretagogue receptor type 1 (Homo sapiens, UniProt Q92847, V216A) (Q92847 whole entry V216A): as the sequence (Q92847 whole entry) above, with V216A counted along it
Chain of Growth hormone secretagogue receptor type 1 (Homo sapiens, UniProt Q92847, F279A) (Q92847 whole entry F279A): as the sequence (Q92847 whole entry) above, with F279A counted along it
Chain of Growth hormone secretagogue receptor type 1 (Homo sapiens, UniProt Q92847, F220A) (Q92847 whole entry F220A): as the sequence (Q92847 whole entry) above, with F220A counted along it
Chain of Growth hormone secretagogue receptor type 1 (Homo sapiens, UniProt Q92847, N305A) (Q92847 whole entry N305A): as the sequence (Q92847 whole entry) above, with N305A counted along it
Chain of Growth hormone secretagogue receptor type 1 (Homo sapiens, UniProt Q92847, R283Q) (Q92847 whole entry R283Q): as the sequence (Q92847 whole entry) above, with R283Q counted along it

As a reminder, the IC50 is the concentration that gives 50% inhibition. `CC(C)C[C@H](NC(=O)[C@H](CC(C)C)NC(=O)[C@@H](Cc1c[nH]c2ccccc12)NC(=O)[C@H](Cc1ccccc1)NC(=O)[C@@H](Cc1c[nH]c2ccccc12)NC(=O)[C@@H](N)CCCN=C(N)N)C(N)=O`: the IC50 in assay [1] amounted to 12 nM; in assay [2], 21 nM.
With `CC(C)C[C@H](NC(=O)[C@H](CC(C)C)NC(=O)[C@@H](Cc1c[nH]c2ccccc12)NC(=O)[C@H](Cc1ccccc1)NC(=O)[C@@H](Cc1c[nH]c2ccccc12)NC(=O)[C@H](C)N)C(N)=O`, the IC50 in [3] was above 1000 nM; in assay [4] it was above 1000 nM; in assay [5], 160 nM; in assay [6], 15 nM; in assay [7], 81 nM; in assay [8], above 1000 nM. The IC50 in [9] is above 1000 nM; in assay [1], 53 nM; in assay [10] it was 15 nM; in [11], above 1000 nM; in assay [12], above 1000 nM; in [13], 28 nM. In addition, the IC50 in [14] was 41 nM; in [15] it was 14 nM; in assay [16] it was 6.1 nM; in assay [2] it was 15 nM; in assay [17] it was above 1000 nM; in [18] it was above 1000 nM. The values for the IC50 in assay [19] and in [20] were 0.35 nM and above 1000 nM, respectively.
On to `CC(C)C[C@H](NC(=O)[C@H](CC(C)C)NC(=O)[C@@H](Cc1c[nH]c2ccccc12)NC(=O)[C@H](Cc1ccccc1)NC(=O)[C@@H](Cc1c[nH]c2ccccc12)NC(=O)[C@@H](N)CC(=O)O)C(N)=O`, for which the IC50 worked out at 60 nM in [1] and 260 nM in assay [2].

Source of the values: ChEMBL document CHEMBL1156448, “Identification of an efficacy switch region in the ghrelin receptor responsible for interchange between agonism and inverse agonism” (J Biol Chem, 2007).
